Measurements published in ChEMBL document CHEMBL4613275, “Sulfonimide and Amide Derivatives as Novel PPARα Antagonists: Synthesis, Antiproliferative Activity, and Docking Studies” (ACS Med Chem Lett, 2020).
Active and inactive are the calls of the source. The calls are words filed in the database; no cut-off is given here.

What was measured:
[1] = target: T1, Peroxisome proliferator-activated receptor gamma (Homo sapiens) (UniProt P37231); experiment: Agonist activity at GAL4-tagged human PPARgamma LBD expressed in human HepG2 cells incubated for 20 to 22 hrs by luciferase reporter gene assay; type: cell-based
T1 sequence (whole entry): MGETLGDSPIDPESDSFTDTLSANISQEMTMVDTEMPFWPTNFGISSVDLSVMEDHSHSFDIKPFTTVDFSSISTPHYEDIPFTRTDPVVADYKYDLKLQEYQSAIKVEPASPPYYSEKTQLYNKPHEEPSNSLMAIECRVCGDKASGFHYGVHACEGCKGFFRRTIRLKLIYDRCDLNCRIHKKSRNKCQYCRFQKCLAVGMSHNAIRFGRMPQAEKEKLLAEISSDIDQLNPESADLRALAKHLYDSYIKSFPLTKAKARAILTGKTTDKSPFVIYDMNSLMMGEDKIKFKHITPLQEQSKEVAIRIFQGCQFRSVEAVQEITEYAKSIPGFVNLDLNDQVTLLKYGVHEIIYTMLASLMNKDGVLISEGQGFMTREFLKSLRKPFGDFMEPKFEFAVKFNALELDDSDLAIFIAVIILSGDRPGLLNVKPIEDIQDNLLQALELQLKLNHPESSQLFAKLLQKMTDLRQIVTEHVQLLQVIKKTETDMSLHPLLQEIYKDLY

[2] = tested on: HepG2; experiment: Cytotoxicity against human HepG2 cells at >5 uM; type: cell-based
[3] = tested on: Capan-2; experiment: Antiproliferative activity against human Capan2 cells assessed as inhibition of cell growth at 75 uM incubated for 72 hrs by MTT assay relative to control; type: functional; conditions: Capan-2, 72 h
[4] = target: T1, Peroxisome proliferator-activated receptor gamma (Homo sapiens); experiment: Effect on GAL4-tagged human PPARgamma LBD expressed in human HepG2 cells incubated for 20 to 22 hrs by luciferase reporter gene assay; type: cell-based
[5] = species: Homo sapiens; experiment: Antiproliferative activity against human PTJ86i cells assessed as inhibition of cell growth incubated for 72 hrs by MTT assay; type: functional
Outline: (§1)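 MTT viability assay after 72 h exposure to compound over 0–24 μM, 24 μM being the highest concentration. […] Data are means ± SD of duplicate experiments, five replicates each.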

[6] = tested on: HFF-1; experiment: Cytotoxicity against human HFF1 cells assessed as reduction in cell viability incubated for 72 hrs by MTT assay; type: cell-based; conditions: hff-1, 72 h; outline: as §1
[7] = tested on: ASPC1; experiment: Antiproliferative activity against human AsPC1 cells assessed as inhibition of cell growth incubated for 72 hrs by MTT assay; type: functional; conditions: for CC50: ASPC1, 72 h; outline: as §1
[8] = (§2) Antiproliferative activity against human PTJ86i cells assessed as inhibition of cell growth at 75 uM incubated for 72 hrs by MTT assay relative to control; type: functional
[9] = species: Homo sapiens; experiment: Antiproliferative activity against human PTJ64i cells assessed as inhibition of cell growth incubated for 72 hrs by MTT assay; type: functional; outline: as §1
[10] = target: T2, Peroxisome proliferator-activated receptor alpha (Homo sapiens, UniProt Q07869); experiment: Antagonist activity at GAL4-tagged human PPARalpha LBD expressed in human HepG2 cells assessed as inhibition of Wy14,643-induced receptor transactivation incubated for 20 to 22 hrs by luciferase reporter gene assay; type: cell-based
T2 sequence (Q07869 whole entry): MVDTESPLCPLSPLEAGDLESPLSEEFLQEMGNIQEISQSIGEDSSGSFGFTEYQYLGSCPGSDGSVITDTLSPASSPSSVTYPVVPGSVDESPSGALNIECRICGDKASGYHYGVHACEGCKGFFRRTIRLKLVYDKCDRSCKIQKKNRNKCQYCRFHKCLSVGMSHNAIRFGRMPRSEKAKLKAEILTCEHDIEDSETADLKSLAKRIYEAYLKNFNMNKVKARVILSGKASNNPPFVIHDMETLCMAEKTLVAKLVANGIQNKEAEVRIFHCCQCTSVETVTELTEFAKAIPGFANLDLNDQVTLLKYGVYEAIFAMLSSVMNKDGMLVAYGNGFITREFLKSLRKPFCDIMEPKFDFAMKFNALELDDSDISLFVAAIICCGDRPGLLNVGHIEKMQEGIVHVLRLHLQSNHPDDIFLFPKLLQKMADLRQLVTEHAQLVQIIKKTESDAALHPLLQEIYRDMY

[11] = tested on: HT-29; experiment: Antiproliferative activity against human HT-29 cells assessed as inhibition of cell growth incubated for 72 hrs by MTT assay; type: functional; conditions: for CC50: HT-29, 72 h; outline: as §1
[12] = tested on: Capan-2; experiment: Antiproliferative activity against human Capan2 cells assessed as inhibition of cell growth incubated for 72 hrs by MTT assay; type: functional; conditions: for CC50: Capan-2, 72 h; outline: as §1
[13] = tested on: SW480; experiment: Antiproliferative activity against human SW480 cells assessed as inhibition of cell growth incubated for 72 hrs by MTT assay; type: functional; conditions: for CC50: SW480, 72 h; outline: as §1
[14] = tested on: A498; experiment: Antiproliferative activity against human A498 cells assessed as inhibition of cell growth at 75 uM incubated for 72 hrs by MTT assay relative to control; type: functional; conditions: A498, 72 h
[15] = tested on: BXPC-3; experiment: Antiproliferative activity against human BxPC3 cells assessed as inhibition of cell growth incubated for 72 hrs by MTT assay; type: functional; conditions: for CC50: BXPC-3, 72 h; outline: as §1
[16] = Selectivity index, ratio of CC50 for human HFF1 cells to CC50 for human PTJ64i cells; type: toxicity; conditions: HFF1 cells and PTJ64i cells
[17] = Selectivity index, ratio of CC50 for human HFF1 cells to CC50 for human PTJ86i cells; type: toxicity; conditions: HFF1 cells and PTJ86i cells
[18] = tested on: BXPC-3; experiment: Antiproliferative activity against human BxPC3 cells assessed as inhibition of cell growth at 75 uM incubated for 72 hrs by MTT assay relative to control; type: functional; conditions: BXPC-3, 72 h
[19] = tested on: SW480; experiment: Antiproliferative activity against human SW480 cells assessed as inhibition of cell growth at 75 uM incubated for 72 hrs by MTT assay relative to control; type: functional; conditions: SW480, 72 h
[20] = tested on: HT-29; experiment: Antiproliferative activity against human HT-29 cells assessed as inhibition of cell growth at 75 uM incubated for 72 hrs by MTT assay relative to control; type: functional; conditions: HT-29, 72 h
[21] = tested on: A498; experiment: Antiproliferative activity against human A498 cells assessed as inhibition of cell growth incubated for 72 hrs by MTT assay; type: functional; conditions: for CC50: A498, 72 h; outline: as §1
[22] = tested on: ASPC1; experiment: Antiproliferative activity against human AsPC1 cells assessed as inhibition of cell growth at 75 uM incubated for 72 hrs by MTT assay relative to control; type: functional; conditions: ASPC1, 72 h
[23] = species: Homo sapiens; experiment: as §2; type: functional
[24] = species: Homo sapiens; experiment: Antiproliferative activity against human PTJ64i cells assessed as inhibition of cell growth at 75 uM incubated for 72 hrs by MTT assay relative to control; type: functional
[25] = target: T3, Peroxisome proliferator-activated receptor gamma (Homo sapiens, UniProt P37231); experiment: Antagonist activity at GAL4-tagged human PPARgamma LBD expressed in human HepG2 cells assessed as inhibition of Rosiglitazone-induced receptor transactivation incubated for 20 to 22 hrs by luciferase reporter gene assay
T3 sequence (P37231 whole entry): T1 sequence (whole entry)

SMILES: CC(C)(Oc1ccc(CCOc2ccc(/N=N/c3ccccc3)cc2)cc1)C(=O)NS(C)(=O)=O
- Activity [1]: inactive
- Activity [2]: Toxic

SMILES: CC(C)(Oc1ccc(CCOc2ccc(/N=N/c3ccccc3)cc2)cc1)C(=O)NS(=O)(=O)c1ccc([N+](=O)[O-])cc1
- inhibition at 75 µM [3]: 41 to 92%
- Activity [4]: inactive
- inhibition [5]: Dose-dependent effect
- CC50 [6]: > 24 µM
- inhibition [7]: Dose-dependent effect
- CC50 [7]: > 24 µM
- inhibition at 75 µM [8]: 84 to 98%
- inhibition [9]: Dose-dependent effect
- IC50 [10]: 1.1 µM
- inhibition [11]: Dose-dependent effect
- CC50 [11]: > 24 µM
- inhibition [12]: Dose-dependent effect
- CC50 [12]: > 24 µM
- inhibition [13]: Dose-dependent effect
- CC50 [13]: > 24 µM
- inhibition at 75 µM [14]: 51 to 71%
- inhibition [15]: Dose-dependent effect
- CC50 [15]: 17 µM
- selectivity ratio [16]: > 8.3
- selectivity ratio [17]: > 8.63
- inhibition at 75 µM [18]: 41 to 92%
- inhibition at 75 µM [19]: 52 to 98%
- inhibition at 75 µM [20]: 52 to 98%
- inhibition [21]: Dose-dependent effect
- CC50 [21]: > 24 µM
- inhibition at 75 µM [22]: 41 to 92%

SMILES: CC(C)(Oc1ccc(CCOc2ccc(NC(=O)Nc3ccccc3)cc2)cc1)C(=O)Nc1ccccc1
- Activity [4]: inactive
- IC50 [10]: 6.1 µM

SMILES: CC(C)(Oc1ccc(CCOc2ccc(NC(=O)Nc3ccccc3)cc2)cc1)C(N)=O
- Activity [4]: inactive
- IC50 [10]: 3.32 µM

SMILES: CC(C)(CCCOc1ccc(/C=C/c2ccccc2)cc1)C(=O)NS(=O)(=O)c1ccccc1
- Activity [1]: inactive
- Activity [2]: Toxic

SMILES: Cc1cccc(Nc2cc(Cl)nc(SCC(=O)O)n2)c1C
- inhibition [23]: inactive
- inhibition [24]: inactive

SMILES: CC(C)(Oc1ccc(CCOc2ccc(/N=N/c3ccccc3)cc2)cc1)C(=O)NS(=O)(=O)c1ccc(NC(=O)Cc2ccccc2)cc1
- Activity [4]: inactive
- IC50 [10]: 3.2 µM

SMILES: CC(C)(CCCOc1ccc(/C=C/c2ccccc2)cc1)C(=O)NS(C)(=O)=O
- Activity [1]: inactive
- Activity [2]: Toxic

SMILES: CCC(=O)NC[C@H](Cc1ccc(OCCc2nc(-c3ccccc3)oc2C)cc1)N/C(C)=C\C(=O)c1ccc(C(F)(F)F)cc1
- inhibition at 75 µM [8]: 85 to 92%

SMILES: CC(C)(Oc1ccc(CCOc2ccc(NC(=O)Nc3ccccc3)cc2)cc1)C(=O)NCc1ccccc1
- Activity [4]: inactive
- IC50 [10]: 10.3 µM

SMILES: CC(C)(Oc1ccc(CCOc2ccc(NC(=O)c3ccccc3)cc2)cc1)C(=O)Nc1ccccc1
- Activity [4]: inactive
- IC50 [10]: 12.3 µM

SMILES: CC(C)(Oc1ccc(CCOc2ccc(NC(=O)Nc3ccccc3)cc2)cc1)C(=O)NS(=O)(=O)c1ccccc1
- Activity [4]: inactive
- IC50 [10]: 1.52 µM

SMILES: CC(C)(Oc1ccc(CCOc2ccc(/N=N/c3ccccc3)cc2)cc1)C(=O)Nc1ccccc1
- Activity [4]: inactive

SMILES: CC(C)(Oc1ccc(CCOc2ccc(NC(=O)c3ccccc3)cc2)cc1)C(=O)NCc1ccccc1
- Activity [4]: inactive
- IC50 [10]: 12.1 µM

SMILES: CCCCNC(=O)C(C)(C)Oc1ccc(CCOc2ccc(NC(=O)c3ccccc3)cc2)cc1
- Activity [4]: inactive

SMILES: CC(C)(Oc1ccc(CCOc2ccc(NC(=O)c3ccccc3)cc2)cc1)C(N)=O
- Activity [4]: inactive
- IC50 [10]: 7 µM

SMILES: CC(C)(Oc1ccc(CCOc2ccc(/N=N/c3ccccc3)cc2)cc1)C(=O)NS(=O)(=O)c1ccccc1
- Imax [4]: 87%
- IC50 [10]: 1.2 µM
- IC50 [25]: 14 µM
- Activity [2]: Toxic

SMILES: CC(C)(Oc1ccc(CCOc2ccc(NC(=O)c3ccccc3)cc2)cc1)C(=O)NS(=O)(=O)c1ccccc1
- inhibition at 75 µM [3]: 41 to 92%
- Activity [4]: inactive
- inhibition [5]: Dose-dependent effect
- CC50 [6]: > 24 µM
- inhibition [7]: Dose-dependent effect
- CC50 [7]: 7 µM
- inhibition at 75 µM [8]: 84 to 98%
- inhibition [9]: Dose-dependent effect
- IC50 [10]: 0.24 µM
- inhibition [11]: Dose-dependent effect
- CC50 [11]: 7 µM
- inhibition [12]: Dose-dependent effect
- CC50 [12]: 7 µM
- inhibition [13]: Dose-dependent effect
- CC50 [13]: 7 µM
- inhibition at 75 µM [14]: 51 to 71%
- inhibition [15]: Dose-dependent effect
- CC50 [15]: 7 µM
- selectivity ratio [16]: > 9.45
- selectivity ratio [17]: > 11.3
- inhibition at 75 µM [18]: 41 to 92%
- inhibition at 75 µM [19]: 52 to 98%
- inhibition at 75 µM [20]: 52 to 98%
- inhibition [21]: Dose-dependent effect
- CC50 [21]: 4.6 µM
- inhibition at 75 µM [22]: 41 to 92%

SMILES: CC(C)(Oc1ccc(CCOc2ccc(/N=N/c3ccccc3)cc2)cc1)C(=O)NS(=O)(=O)c1ccc(Cl)cc1
- inhibition at 75 µM [3]: 41 to 92%
- Activity [4]: inactive
- inhibition [5]: Dose-dependent effect
- CC50 [6]: > 24 µM
- inhibition [7]: Dose-dependent effect
- CC50 [7]: > 24 µM
- inhibition at 75 µM [8]: 84 to 98%
- inhibition [9]: Dose-dependent effect
- IC50 [10]: 0.21 µM
- inhibition [11]: Dose-dependent effect
- CC50 [11]: > 24 µM
- inhibition [12]: Dose-dependent effect
- CC50 [12]: > 24 µM
- inhibition [13]: Dose-dependent effect
- CC50 [13]: > 24 µM
- inhibition at 75 µM [14]: 51 to 71%
- inhibition [15]: Dose-dependent effect
- CC50 [15]: > 24 µM
- selectivity ratio [16]: > 6.35
- selectivity ratio [17]: > 6.63
- inhibition at 75 µM [18]: 41 to 92%
- inhibition at 75 µM [19]: 52 to 98%
- inhibition at 75 µM [20]: 52 to 98%
- inhibition [21]: Dose-dependent effect
- CC50 [21]: > 24 µM
- inhibition at 75 µM [22]: 41 to 92%
